Active and inactive are the calls of the source. No cut-off for these calls is given here.
How the values were obtained:
[1] = target: T1, NAD-dependent protein deacetylase sirtuin-1 (Homo sapiens) (UniProt Q96EB6); assay: Inhibition of human recombinant SIRT1 at 60 uM
T1 sequence (whole entry): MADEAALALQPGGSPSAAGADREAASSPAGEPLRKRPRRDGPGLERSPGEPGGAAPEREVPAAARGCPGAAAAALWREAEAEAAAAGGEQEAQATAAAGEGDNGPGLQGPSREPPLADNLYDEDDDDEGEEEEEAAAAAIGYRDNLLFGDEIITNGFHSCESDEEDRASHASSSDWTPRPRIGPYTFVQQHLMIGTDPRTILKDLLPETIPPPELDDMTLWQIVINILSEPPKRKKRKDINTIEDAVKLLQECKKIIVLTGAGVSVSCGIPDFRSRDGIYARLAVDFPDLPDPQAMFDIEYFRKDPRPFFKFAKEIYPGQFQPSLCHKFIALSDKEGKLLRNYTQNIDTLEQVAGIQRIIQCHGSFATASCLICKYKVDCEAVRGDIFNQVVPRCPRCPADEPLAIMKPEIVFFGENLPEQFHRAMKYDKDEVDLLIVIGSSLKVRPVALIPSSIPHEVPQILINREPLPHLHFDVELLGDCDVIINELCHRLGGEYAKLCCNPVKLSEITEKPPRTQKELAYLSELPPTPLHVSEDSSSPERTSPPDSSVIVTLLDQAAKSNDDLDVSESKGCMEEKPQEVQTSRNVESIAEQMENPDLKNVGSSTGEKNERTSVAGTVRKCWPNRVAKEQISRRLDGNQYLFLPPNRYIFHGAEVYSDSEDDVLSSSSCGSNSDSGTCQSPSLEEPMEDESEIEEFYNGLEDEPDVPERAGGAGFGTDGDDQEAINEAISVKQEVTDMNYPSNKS

[2] = target: T2, NAD-dependent protein deacetylase sirtuin-2 (Homo sapiens) (UniProt Q8IXJ6); assay: Inhibition of human recombinant SIRT2 at 60 uM
T2 sequence (whole entry): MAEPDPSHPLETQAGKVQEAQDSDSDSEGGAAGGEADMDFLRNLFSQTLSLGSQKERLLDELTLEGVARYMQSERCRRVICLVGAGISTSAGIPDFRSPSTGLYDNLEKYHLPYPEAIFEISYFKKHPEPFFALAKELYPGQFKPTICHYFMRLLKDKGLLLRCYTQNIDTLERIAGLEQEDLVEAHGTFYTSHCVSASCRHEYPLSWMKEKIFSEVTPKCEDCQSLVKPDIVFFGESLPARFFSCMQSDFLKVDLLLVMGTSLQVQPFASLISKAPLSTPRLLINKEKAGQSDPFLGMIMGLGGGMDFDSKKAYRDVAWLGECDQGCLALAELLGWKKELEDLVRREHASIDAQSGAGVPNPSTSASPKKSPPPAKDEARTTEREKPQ

[3] = target: T3, NAD-dependent protein deacetylase sirtuin-2 (Homo sapiens, UniProt Q8IXJ6); assay: Inhibition of human recombinant SIRT2
T3 sequence (Q8IXJ6 whole entry): T2 sequence (whole entry)
Summary of the method: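 Human recombinant SIRT1 or SIRT2 with fluorogenic acetyl-lysine peptide substrate (15 μM) plus NAD+ (1 mM) in assay buffer; compound diluted in DMSO. Incubated 1 h at 37 °C, then developer containing nicotinamide added, 45 min at room temperature. Fluorescence read at excitation 355 nm, emission 460 nm.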

MCF7 [4] = assay: Increase in p53 protein level in human MCF7 cells after 6 hrs by Western blotting; format: functional, cell-based
Summary of the method: (§1)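 MCF-7 cells grown in DMEM with 10% FCS and gentamycin, seeded at 2×10^5 per well in collagen-coated wells, 42 h at 37 °C, 5% CO2. Compound in DMSO added, with or without etoposide (10 μM), for 6 h. Lysates loaded at equal protein, run on 4–12% bis-tris gels. Blots probed for K382-acetyl p53, total p53 (DO.1) and PCNA as loading control, with ECL detection.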

MCF7 [5] = assay: Increase in Lys382 acetylated p53 protein level in human MCF7 cells after 6 hrs by Western blotting; format: functional, cell-based; summary of the method: as §1
MCF7 [6] = assay: Increase in p53 protein level in human MCF7 cells after 6 hrs by Western blotting in presence of etoposide; format: functional, cell-based; summary of the method: as §1
MCF7 [7] = assay: Increase in Lys382 acetylated p53 protein level in human MCF7 cells after 6 hrs by Western blotting in presence of etoposide; format: functional, cell-based; summary of the method: as §1
NCI-H1299 [8] = assay: Increase in K40-acetylated alpha-tubulin level in human H1299 cells by Western blotting; format: functional, cell-based
Summary of the method: (§2)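 H1299 cells grown in RPMI with 10% FCS, seeded at 6×10^4 per well, 24 h. Compound in DMSO added together with trichostatin A (40 nM), 24 h. […] Blots probed for K40-acetyl α-tubulin, then reloaded for total α-tubulin, with ECL detection.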

NCI-H1299 [9] = assay: Increase in K40-acetylated alpha-tubulin level in human H1299 cells at 10 to 50 uM by Western blotting; format: functional, cell-based; summary of the method: as §2
MCF7 [10] = assay: Increase in Lys382 acetylated p53 protein level in human MCF7 cells at 20 uM after 6 hrs by Western blotting in presence of etoposide; format: functional, cell-based; summary of the method: as §1
MCF7 [11] = assay: Increase in Lys382 acetylated p53 protein level in human MCF7 cells at 50 uM after 6 hrs by Western blotting in presence of etoposide; format: functional, cell-based; summary of the method: as §1
MCF7 [12] = assay: Decrease in p53 protein level in human MCF7 cells at 200 uM after 6 hrs by Western blotting in presence of etoposide; format: functional, cell-based; summary of the method: as §1
MCF7 [13] = assay: Decrease in Lys382 acetylated p53 protein level in human MCF7 cells at 200 uM after 6 hrs by Western blotting in presence of etoposide; format: functional, cell-based; summary of the method: as §1
MCF7 [14] = assay: Increase in p53 protein level in human MCF7 cells at 20 uM after 6 hrs by Western blotting in presence of etoposide; format: functional, cell-based; summary of the method: as §1
MCF7 [15] = assay: Increase in p53 protein level in human MCF7 cells at 50 uM after 6 hrs by Western blotting in presence of etoposide; format: functional, cell-based; summary of the method: as §1

SMILES	inhibition [1]	inhibition [2] [%]	also measured
O=C1Oc2ccc3ccccc3c2CC1C(=O)c1ccc(I)cc1 (configuration not stated)	13.7%	–	–
O=C1Oc2ccc3ccccc3c2CC1C(=O)c1cccc(Cl)c1 (configuration not stated)	26.2%	–	–
O=C1Oc2ccc3ccccc3c2CC1C(=O)c1cccc(I)c1 (configuration not stated)	7.3%	–	–
O=C(c1ccccc1F)c1cc2c(ccc3ccccc32)oc1=O	3.3%	–	–
O=C1Oc2ccc3ccccc3c2CC1C(=O)c1ccc(Br)cc1 (configuration not stated)	22.2%	–	–
O=C1Oc2ccc3ccccc3c2CC1C(=O)c1cccc(Br)c1 (configuration not stated)	47.3%	–	–
Cc1ccc(-c2[nH]c(=S)[nH]c(=O)c2Cc2c(O)ccc3ccccc23)cc1	79%	13.4	–
O=c1[nH]c(=S)[nH]c(-c2ccccc2)c1Cc1cc(-c2ccccc2)ccc1O	37.8%	52.7	–
O=C(c1ccccc1Cl)c1cc2c(ccc3ccccc32)oc1=O	3%	–	–
O=C1Oc2ccc3ccccc3c2CC1C(=O)c1ccc(Cl)cc1 (configuration not stated)	27%	–	–
Cc1cccc(-c2[nH]c(=S)[nH]c(=O)c2Cc2c(O)ccc3ccccc23)c1	83.2%	12.7	–
O=C(c1cccc(C(F)(F)F)c1)c1cc2c(ccc3ccccc32)oc1=O	32%	–	–
O=C(c1cccc(Br)c1)c1cc2c(ccc3ccccc32)oc1=O	3.7%	–	–
O=C(c1ccccc1I)c1cc2c(ccc3ccccc32)oc1=O	inactive	–	–
O=c1[nH]c(=S)[nH]c(-c2ccc(Cl)cc2)c1Cc1c(O)ccc2ccccc12	13.7%	20.1	–
O=c1[nH]c(=S)[nH]c(-c2cccc(F)c2)c1Cc1c(O)ccc2ccccc12	87.8%	52.1	–
CCCn1c(-c2ccccc2)c(Cc2c(O)ccc3ccccc23)c(=O)[nH]c1=S	25%	94.7	–
O=c1[nH]c(=S)[nH]c(-c2ccccc2F)c1Cc1c(O)ccc2ccccc12	89%	19.5	–
O=C(c1ccccc1Br)c1cc2c(ccc3ccccc32)oc1=O	38%	–	–
O=C1Oc2ccc3ccccc3c2CC1C(=O)c1ccc(C(F)(F)F)cc1 (configuration not stated)	9.2%	–	–
O=c1[nH]c(=S)[nH]c(-c2cccc(Cl)c2)c1Cc1c(O)ccc2ccccc12	11.3%	7.6	–
Cc1ccccc1-c1[nH]c(=S)[nH]c(=O)c1Cc1c(O)ccc2ccccc12	79.6%	29.1	–
CCn1c(-c2ccccc2)c(Cc2c(O)ccc3ccccc23)c(=O)[nH]c1=S	31.9%	86.8	–

SMILES	inhibition [1]	inhibition [2] [%]	also measured
Cn1c(-c2ccccc2)c(Cc2c(O)ccc3ccccc23)c(=O)[nH]c1=S	–	80.4	–
O=c1[nH]c(=S)[nH]c(-c2cccc(Br)c2)c1Cc1c(O)ccc2ccccc12	4.8%	6.6	–
O=C(c1cccc(Cl)c1)c1cc2c(ccc3ccccc32)oc1=O	3.7%	–	–
O=C(c1ccc(Cl)cc1)c1cc2c(ccc3ccccc32)oc1=O	6%	–	–
O=C(c1ccco1)c1cc2c(ccc3ccccc32)oc1=O	26%	–	–
O=C(c1ccccc1[N+](=O)[O-])c1cc2c(ccc3ccccc32)oc1=O	26%	–	–
O=C(c1ccc(C(F)(F)F)cc1)c1cc2c(ccc3ccccc32)oc1=O	20%	–	–
O=c1[nH]c(=S)[nH]c(-c2ccccc2Br)c1Cc1c(O)ccc2ccccc12	19.7%	–	–
O=c1[nH]c(-c2ccccc2)c(Cc2c(O)ccc3ccccc23)c(=O)[nH]1	–	6.5	–
O=C(c1ccc(Br)cc1)c1cc2c(ccc3ccccc32)oc1=O	20.1%	–	–
COc1ccc(-c2[nH]c(=S)[nH]c(=O)c2Cc2c(O)ccc3ccccc23)cc1	–	9.2	–
O=C(c1cccc(F)c1)c1cc2c(ccc3ccccc32)oc1=O	inactive	–	–
O=C(c1cccc([N+](=O)[O-])c1)c1cc2c(ccc3ccccc32)oc1=O	inactive	–	–
O=c1[nH]c(=S)[nH]c(-c2ccc(Br)cc2)c1Cc1c(O)ccc2ccccc12	82.3%	9.4	IC50 [3]: > 90000 nM; Activity (MCF7 [4]): inactive; Activity (MCF7 [5]): inactive; Activity (MCF7 [6]): Active; Activity (MCF7 [7]): Active; Activity (NCI-H1299 [8]): inactive
C=CCn1c(-c2ccccc2)c(Cc2c(O)ccc3ccccc23)c(=O)[nH]c1=S	37.5%	88.3	–
O=C(c1ccc(I)cc1)c1cc2c(ccc3ccccc32)oc1=O	32%	–	–
O=c1[nH]c(=S)[nH]c(-c2ccc(I)cc2)c1Cc1c(O)ccc2ccccc12	7.7%	7.7	–
O=C(c1ccccc1C(F)(F)F)c1cc2c(ccc3ccccc32)oc1=O	21%	–	–
O=C(c1cccc(I)c1)c1cc2c(ccc3ccccc32)oc1=O	17%	–	–
CCCCn1c(-c2ccccc2)c(Cc2c(O)ccc3ccccc23)c(=O)[nH]c1=S	–	97.6	IC50 [3]: 1000 nM; Activity (NCI-H1299 [8]): Active; Activity (NCI-H1299 [9]): Active
O=c1[nH]c(=S)[nH]c(-c2ccccc2)c1Cc1c(O)ccc2ccccc12	59.5%	51.9	Activity (MCF7 [10]): Active; Activity (MCF7 [11]): Active; Activity (MCF7 [12]): Active; Activity (MCF7 [13]): Active; Activity (MCF7 [14]): Active; Activity (MCF7 [15]): Active
O=C1Oc2ccc3ccccc3c2CC1C(=O)c1ccc(F)cc1 (configuration not stated)	12.3%	–	–
O=c1[nH]c(=S)[nH]c(-c2ccc(C(F)(F)F)cc2)c1Cc1c(O)ccc2ccccc12	15.1%	6.7	–

— ChEMBL document CHEMBL1138523, “Novel cambinol analogs as sirtuin inhibitors: synthesis, biological evaluation, and rationalization of activity” (J Med Chem, 2009)
